Assay outcomes as filed in PubChem BioAssay.
Efflux pump inh: blocks antifungal efflux pumps in multiplex yeast assay; S. cerevisiae Candida pump triplex, Nile Red efflux; inhibition, % at 10 µM; 330,000 compounds, 0.44% hits;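 active = plate passing quality check with inhibition over a set limit, or well fluorescence over plate mean plus 4 SD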;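 note: Nile Red retained in pooled yeast measured as flow cytometry median fluorescence; 0% = buffer negative control and 100% = Enniatin B positive control; higher means more Nile Red kept so more efflux inhibition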
ABCG2 inh: inhibitors of human ABCG2 transporter, ABCB1 counter-screen; inhibition, % at 6.6 µM; AID 1325; IgMXP3 cells, JC-1 efflux, flow cytometry; 190,000 compounds, 0.1% hits; Q9UNQ0;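 active = inhibition above 80%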;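 note: 0% = DMSO and 100% = nicardipine control wells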
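Test system: IgMXP3 (ABCG2) plus far-red-tagged CCRF-Adr (ABCB1) cells. Reagent: JC-1 dye as substrate. Timing: 10 min exposure at 25 °C with rotation, no wash. Measured by: flow cytometric JC-1 green MFI at 530 nm. Read-out: percent efflux inhibition, scaled nicardipine 100% to DMSO 0%. Control set: nicardipine and DMSO wells.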
MEKK3 PB1 HTS: MEKK3-MEK5 PB1 interaction, increase or decrease; binding response (% of control), % at 10 µM; bead-based flow cytometry, Alexa488-MEK5 binding to MEKK3; actives lie on both sides; 0 = blocked by unlabeled MEK5, 100 = vehicle; Q99759; 290,000 compounds, 1.4% hits;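 active = binding response more than 3 SD above or below the average of its plate-row segment, actives on both sides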;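 note: Alexa488 bead fluorescence after subtracting the streptavidin-only scavenger bead signal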
ABCB1 block: blocks JC-1 efflux by human ABCB1 transporter; 190,000 compounds, 0.067% hits; CCRF-Adr cells, flow cytometry; P08183; inhibition, % at 6.6 µM; in the data active = inhibition above about 40%;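 note: 0% = vehicle and 100% = reference inhibitor; higher value means more JC-1 retained so stronger ABCB1 efflux block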
Target sequence (P08183 whole entry, looked up): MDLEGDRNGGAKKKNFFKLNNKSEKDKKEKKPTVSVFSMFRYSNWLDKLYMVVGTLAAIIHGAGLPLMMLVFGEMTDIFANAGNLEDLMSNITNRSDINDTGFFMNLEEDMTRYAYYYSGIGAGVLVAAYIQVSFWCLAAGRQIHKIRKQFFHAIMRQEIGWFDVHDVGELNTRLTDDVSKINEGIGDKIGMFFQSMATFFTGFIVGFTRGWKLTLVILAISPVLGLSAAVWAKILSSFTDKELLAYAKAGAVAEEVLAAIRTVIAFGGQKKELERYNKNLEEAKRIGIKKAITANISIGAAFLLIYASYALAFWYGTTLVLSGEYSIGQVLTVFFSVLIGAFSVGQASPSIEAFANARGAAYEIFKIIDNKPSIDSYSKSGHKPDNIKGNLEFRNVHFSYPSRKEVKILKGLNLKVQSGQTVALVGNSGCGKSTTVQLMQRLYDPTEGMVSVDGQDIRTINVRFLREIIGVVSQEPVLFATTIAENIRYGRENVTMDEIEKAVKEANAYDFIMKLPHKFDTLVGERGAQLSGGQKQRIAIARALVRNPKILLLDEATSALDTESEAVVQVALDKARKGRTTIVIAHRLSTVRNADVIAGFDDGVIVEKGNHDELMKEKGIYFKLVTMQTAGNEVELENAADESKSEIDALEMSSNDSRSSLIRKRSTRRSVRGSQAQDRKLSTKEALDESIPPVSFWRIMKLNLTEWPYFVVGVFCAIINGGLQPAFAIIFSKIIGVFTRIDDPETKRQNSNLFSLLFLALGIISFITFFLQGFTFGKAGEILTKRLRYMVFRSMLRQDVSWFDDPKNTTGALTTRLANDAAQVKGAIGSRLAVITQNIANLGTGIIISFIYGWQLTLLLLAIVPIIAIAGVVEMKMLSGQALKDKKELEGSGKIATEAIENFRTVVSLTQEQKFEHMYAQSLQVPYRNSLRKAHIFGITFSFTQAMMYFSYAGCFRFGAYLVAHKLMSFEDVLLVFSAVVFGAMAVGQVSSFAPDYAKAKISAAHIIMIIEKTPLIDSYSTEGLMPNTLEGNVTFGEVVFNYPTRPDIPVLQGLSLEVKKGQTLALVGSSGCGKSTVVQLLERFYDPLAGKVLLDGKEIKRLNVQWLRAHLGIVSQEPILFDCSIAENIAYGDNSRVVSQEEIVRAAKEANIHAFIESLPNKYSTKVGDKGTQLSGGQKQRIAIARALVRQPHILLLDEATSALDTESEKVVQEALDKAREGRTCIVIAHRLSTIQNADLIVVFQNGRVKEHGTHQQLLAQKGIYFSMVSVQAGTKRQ
MEKK2 mut-MEK5: signal of MEK5 binding to mutant human MEKK2 PB1 domain. bead flow cytometry, Alexa488-MEK5 binding to MEKK2 mutant. percent response, % at 10 µM. 290,000 compounds, 0.35% hits; in the data active = percent response above about 24%, passing the limit was not always enough
MEKK2wt PB1 HTS: raises or lowers MEK5 binding to wildtype human MEKK2 PB1 domain | 290,000 compounds, 1.1% hits | Q9Y2U5 | AID 1531 | binding response (% of control), % at 10 µM | bead flow cytometry, Alexa488-MEK5 binding to MEKK2 WT; actives lie on both sides; in the data active = binding response below about 67% or above about 130%
MEKK2wt confirm: raises or lowers MEK5 binding to wildtype human MEKK2, retest; shares compounds with MEKK3 PB1 HTS; bead flow cytometry, Alexa488-MEK5 binding to MEKK2 WT; actives lie on both sides; 5,900 compounds, 2.4% hits; binding response (% of control), % at 10 µM; in the data active = binding response below about 16% or above about 210%; inactive = in between
MEKK2mut-MEK5: signal of MEK5 binding to mutant human MEKK2, retest; shares compounds with MEKK3 PB1 HTS; bead flow cytometry, Alexa488-MEK5 binding to MEKK2 mutant; percent response, % at 10 µM; 5,900 compounds, 2% hits; AID 1893; in the data active = percent response mostly above about 71%, no sharp cut-off; inactive = mostly below about 38%;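 note: higher means compound restores mutant binding toward wildtype level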
MEKK3-MEK5 inh: MEKK3-MEK5 PB1 inhibition, single concentration confirmation; 5,900 compounds, 1.8% hits; bead flow cytometry, Alexa488-MEK5 binding to MEKK3; stronger effect = lower value; binding response (% of control), % at 10 µM; shares compounds with MEKK3 PB1 HTS;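 active = binding response below 72% of control, or above a set upper limit, though filed actives all read lower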;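 note: 100% = DMSO only wells and 0% = binding blocked by excess unlabeled MEK5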
* = called active by the depositor; [ ] = another dose, or the depositor's remark. Sampled rows, rich in hits. Any-hit rate of the full collection: about 2.5%.

For Cc1ccc(-n2ncc3c2CCCC3NC(=O)c2csnn2)cc1C (stereo not drawn) the results were Efflux pump inh 0, MEKK3 PB1 HTS 100, MEKK2 mut-MEK5 4 and MEKK2wt PB1 HTS 99.
For CC1c2c([nH]c3ccccc23)CCC1C(=O)O (stereo not drawn) the results were Efflux pump inh 0, ABCG2 inh 3, MEKK3 PB1 HTS 108, ABCB1 block 0, MEKK2 mut-MEK5 1 and MEKK2wt PB1 HTS 111.
Screening O=C(Nc1cc(Cl)ccc1N1CCOCC1)c1ccco1 returned Efflux pump inh -1, MEKK3 PB1 HTS 102, MEKK2 mut-MEK5 2 and MEKK2wt PB1 HTS 101.
Cc1oc2c(CN3CCOCC3)c(O)ccc2c(=O)c1-c1ccc(Cl)cc1 was read as Efflux pump inh 0, MEKK3 PB1 HTS 38*[inhibitor], MEKK2 mut-MEK5 -16, MEKK2wt PB1 HTS 44*[inhibitor], MEKK2wt confirm 107, MEKK2mut-MEK5 7 and MEKK3-MEK5 inh 101.
`NS(=O)(=O)c1ccc(NC(=S)NC2CC2)cc1` gave Efflux pump inh 0, ABCG2 inh 8, MEKK3 PB1 HTS 99, ABCB1 block 1, MEKK2 mut-MEK5 -5 and MEKK2wt PB1 HTS 95.
`CCOC(=O)c1sc2ccccc2c1NC(=O)c1coc2ccccc2c1=O` gave Efflux pump inh 0, ABCG2 inh 18, MEKK3 PB1 HTS 139*, ABCB1 block 3, MEKK2 mut-MEK5 -1, MEKK2wt PB1 HTS 96, MEKK2wt confirm 101, MEKK2mut-MEK5 -1 and MEKK3-MEK5 inh 102.
`O=C(CN1C(=O)/C(=C/c2cccc(Br)c2)SC1=S)N1CCCC1` gave Efflux pump inh 1, ABCG2 inh -2, MEKK3 PB1 HTS 153*, ABCB1 block 0, MEKK2 mut-MEK5 1, MEKK2wt PB1 HTS 112, MEKK2wt confirm 100, MEKK2mut-MEK5 0 and MEKK3-MEK5 inh 97.
Cn1ncc2c(Nc3ccc4ccccc4c3)ncnc21 was read as Efflux pump inh 0, ABCG2 inh 10, MEKK3 PB1 HTS 14*[inhibitor], ABCB1 block 0, MEKK2 mut-MEK5 -29, MEKK2wt PB1 HTS 19*[inhibitor], MEKK2wt confirm 102, MEKK2mut-MEK5 -3 and MEKK3-MEK5 inh 100.
Screening Cc1ccccc1NC(=O)C1CCN(S(=O)(=O)c2cccc3nonc23)CC1 returned Efflux pump inh 0, MEKK3 PB1 HTS 102, MEKK2 mut-MEK5 -2 and MEKK2wt PB1 HTS 105.
Screening Cc1ccc(Oc2nc(-c3ccccc3)ncc2S(C)(=O)=O)cc1 returned Efflux pump inh 0, ABCG2 inh 1, MEKK3 PB1 HTS 1.0*[inhibitor], ABCB1 block 0, MEKK2 mut-MEK5 -62, MEKK2wt PB1 HTS 1.0*[inhibitor], MEKK2wt confirm 102, MEKK2mut-MEK5 3 and MEKK3-MEK5 inh 104.
COc1cc2[nH]c3c(N4CCN(c5ccc(Cl)cc5)CC4)ncnc3c2cc1OC was read as Efflux pump inh 0, ABCG2 inh 3, MEKK3 PB1 HTS 111, ABCB1 block 1, MEKK2 mut-MEK5 24*, MEKK2wt PB1 HTS 157*, MEKK2wt confirm 189, MEKK2mut-MEK5 49 and MEKK3-MEK5 inh 110.
CC(C)(C)n1ncc2c(=O)n(Cc3cccc(Cl)c3)cnc21 was read as Efflux pump inh 0, ABCG2 inh 4, MEKK3 PB1 HTS 103, ABCB1 block 1, MEKK2 mut-MEK5 -3 and MEKK2wt PB1 HTS 93.
For Nn1c(SCC(=O)NC2CCCc3ccccc32)nnc1-c1ccc(Cl)cc1Cl (stereo not drawn) the results were ABCG2 inh 2, MEKK3 PB1 HTS 100, ABCB1 block 1, MEKK2 mut-MEK5 9 and MEKK2wt PB1 HTS 97.
Screening O=C1c2nccnc2C(=O)N1c1ccc(F)cc1 returned Efflux pump inh 0, ABCG2 inh 0, MEKK3 PB1 HTS 130*, ABCB1 block 0, MEKK2 mut-MEK5 0, MEKK2wt PB1 HTS 112, MEKK2wt confirm 105, MEKK2mut-MEK5 6 and MEKK3-MEK5 inh 100.
Screening COc1ccc(-c2nnc(OCc3ccccc3)c3ccccc23)cc1 returned Efflux pump inh 0, ABCG2 inh 34, MEKK3 PB1 HTS 129*, ABCB1 block 2, MEKK2 mut-MEK5 0, MEKK2wt PB1 HTS 104, MEKK2wt confirm 110, MEKK2mut-MEK5 9 and MEKK3-MEK5 inh 110.
Screening Cc1ccc(NC(=O)C2CCN(S(=O)(=O)c3ccc(F)cc3)CC2)cc1 returned Efflux pump inh 0, ABCG2 inh 4, MEKK3 PB1 HTS 98, ABCB1 block 1, MEKK2 mut-MEK5 -4 and MEKK2wt PB1 HTS 95.
Screening c1cc2c(cc1C1CCCCC1)c1c3n2CCN=C3CCC1 returned Efflux pump inh 0, ABCG2 inh 1, MEKK3 PB1 HTS 83, ABCB1 block 0, MEKK2 mut-MEK5 19, MEKK2wt PB1 HTS 135*, MEKK2wt confirm 115, MEKK2mut-MEK5 8 and MEKK3-MEK5 inh 103.
`Cc1cc(Cl)ccc1OCC(=O)Nc1ccccc1N1CCOCC1` gave Efflux pump inh 0, ABCG2 inh 1, MEKK3 PB1 HTS 109, ABCB1 block 0, MEKK2 mut-MEK5 3 and MEKK2wt PB1 HTS 107.
`CCN(C(=O)COC(=O)CNC(=O)C12CC3CC(CC(C3)C1)C2)C1CCS(=O)(=O)C1` (stereo not drawn) gave Efflux pump inh 0, ABCG2 inh 5, MEKK3 PB1 HTS 97, ABCB1 block 1, MEKK2 mut-MEK5 -2 and MEKK2wt PB1 HTS 95.
`Nc1c2c(nc3sc4c(c13)CCCCC4)CCCCC2` gave Efflux pump inh 0, ABCG2 inh 27, MEKK3 PB1 HTS 139*, ABCB1 block 0, MEKK2 mut-MEK5 1, MEKK2wt PB1 HTS 111, MEKK2wt confirm 107, MEKK2mut-MEK5 2 and MEKK3-MEK5 inh 101.
